From ChEMBL document CHEMBL4354843, “Structure-Based Design of a Potent and Selective Covalent Inhibitor for SRC Kinase That Targets a P-Loop Cysteine” (J Med Chem, 2020)
Calls of active or inactive are those of the source. No cut-off for these calls is given here.

What was measured:
[1] = test system: Tyrosine-protein kinase ABL1 (Homo sapiens), P00519 [Y253F]; assay: Binding affinity to human phosphorylated ABL1 Y253F mutant (S229 to K512 residues) expressed in mammalian expression system assessed as residual binding level at 1 uM by Kinomescan method relative to control
Outline: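 Active-site-directed KinomeScan competition binding panel covering 468 kinases, compound tested at 1 μM. Each readout is the kinase signal remaining with compound, expressed as a percentage of the DMSO control. […]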

[2] = molecular target: High affinity nerve growth factor receptor (Homo sapiens) (UniProt P04629); assay: Binding affinity to wild-type human partial length TRKA (G475 to G790 residues) expressed in mammalian expression system assessed as residual binding level at 1 uM by Kinomescan method relative to control
Sequence of High affinity nerve growth factor receptor (Homo sapiens) (P04629 33-796 limits assumed): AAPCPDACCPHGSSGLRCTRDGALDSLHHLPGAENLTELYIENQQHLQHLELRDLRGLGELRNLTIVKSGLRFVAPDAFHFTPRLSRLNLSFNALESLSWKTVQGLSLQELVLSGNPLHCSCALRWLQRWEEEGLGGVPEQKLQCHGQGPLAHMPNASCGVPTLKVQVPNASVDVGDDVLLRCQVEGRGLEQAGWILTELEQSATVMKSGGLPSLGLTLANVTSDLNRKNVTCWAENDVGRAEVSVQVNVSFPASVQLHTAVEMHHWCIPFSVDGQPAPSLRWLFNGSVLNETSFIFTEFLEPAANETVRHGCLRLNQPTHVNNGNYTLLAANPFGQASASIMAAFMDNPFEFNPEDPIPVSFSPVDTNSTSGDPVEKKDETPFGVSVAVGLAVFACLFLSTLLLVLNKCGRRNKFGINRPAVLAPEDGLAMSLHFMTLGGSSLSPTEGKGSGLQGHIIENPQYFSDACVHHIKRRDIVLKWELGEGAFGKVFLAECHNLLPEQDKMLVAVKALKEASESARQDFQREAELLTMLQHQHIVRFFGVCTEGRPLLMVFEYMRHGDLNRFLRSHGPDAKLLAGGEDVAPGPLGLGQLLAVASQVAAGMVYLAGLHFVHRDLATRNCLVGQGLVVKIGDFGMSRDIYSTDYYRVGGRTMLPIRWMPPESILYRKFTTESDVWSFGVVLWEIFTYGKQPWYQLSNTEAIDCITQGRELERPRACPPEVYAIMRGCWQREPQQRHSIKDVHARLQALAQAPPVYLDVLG

[3] = test system: Epidermal growth factor receptor (Homo sapiens), P00533 [T790M]; assay: Binding affinity to human partial length EGFR T790M mutant (R669 to G1022 residues) expressed in mammalian expression system assessed as residual binding level at 1 uM by Kinomescan method relative to control
Outline: (§1)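 KinomeScan active site-directed competition binding panel (468 kinases), compound tested at 1 μM. Result expressed as remaining kinase signal versus DMSO control (percent of control).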

[4] = molecular target: Ribosomal protein S6 kinase alpha-6 (Homo sapiens) (UniProt Q9UK32); assay: Binding affinity to wild-type human partial length N- terminal RSK4 kinase domain 1 (M1 to E397 residues) expressed in mammalian expression system assessed as residual binding level at 1 uM by Kinomescan method relative to control
Sequence of Ribosomal protein S6 kinase alpha-6 (Homo sapiens) (Q9UK32 whole entry, the tested form may be a part): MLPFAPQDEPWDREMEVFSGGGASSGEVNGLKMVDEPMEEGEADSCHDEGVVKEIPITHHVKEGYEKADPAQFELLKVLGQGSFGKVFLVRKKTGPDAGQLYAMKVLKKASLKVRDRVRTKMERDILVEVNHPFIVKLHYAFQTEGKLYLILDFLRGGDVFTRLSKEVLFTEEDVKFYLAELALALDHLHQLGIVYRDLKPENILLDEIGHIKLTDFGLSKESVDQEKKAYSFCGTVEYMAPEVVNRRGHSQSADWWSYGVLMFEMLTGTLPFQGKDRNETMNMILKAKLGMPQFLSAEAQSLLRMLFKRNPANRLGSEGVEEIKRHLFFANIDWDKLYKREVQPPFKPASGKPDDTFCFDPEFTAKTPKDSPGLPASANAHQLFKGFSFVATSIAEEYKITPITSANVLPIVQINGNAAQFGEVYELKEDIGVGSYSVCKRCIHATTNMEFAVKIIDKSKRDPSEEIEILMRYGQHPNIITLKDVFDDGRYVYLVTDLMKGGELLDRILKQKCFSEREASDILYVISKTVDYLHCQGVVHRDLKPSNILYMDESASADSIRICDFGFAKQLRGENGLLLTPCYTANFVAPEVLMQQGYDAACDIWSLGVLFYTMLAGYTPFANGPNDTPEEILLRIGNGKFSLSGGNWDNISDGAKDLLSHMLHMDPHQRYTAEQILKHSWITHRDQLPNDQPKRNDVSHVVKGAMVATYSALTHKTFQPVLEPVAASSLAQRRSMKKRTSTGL
Outline: (§2)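 Active-site-directed competition binding panel of 468 kinases (KinomeScan), compound at 1 μM. The read-out is kinase remaining bound, given as a percentage of the DMSO control. […]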

[5] = molecular target: Serine/threonine-protein kinase D3 (Homo sapiens) (UniProt O94806); assay: Binding affinity to wild-type human partial length PRKD3 (S543 to E863 residues) expressed in bacterial expression system assessed as residual binding level at 1 uM by Kinomescan method relative to control; outline: as §2
Sequence of Serine/threonine-protein kinase D3 (Homo sapiens) (O94806 whole entry, the tested form may be a part): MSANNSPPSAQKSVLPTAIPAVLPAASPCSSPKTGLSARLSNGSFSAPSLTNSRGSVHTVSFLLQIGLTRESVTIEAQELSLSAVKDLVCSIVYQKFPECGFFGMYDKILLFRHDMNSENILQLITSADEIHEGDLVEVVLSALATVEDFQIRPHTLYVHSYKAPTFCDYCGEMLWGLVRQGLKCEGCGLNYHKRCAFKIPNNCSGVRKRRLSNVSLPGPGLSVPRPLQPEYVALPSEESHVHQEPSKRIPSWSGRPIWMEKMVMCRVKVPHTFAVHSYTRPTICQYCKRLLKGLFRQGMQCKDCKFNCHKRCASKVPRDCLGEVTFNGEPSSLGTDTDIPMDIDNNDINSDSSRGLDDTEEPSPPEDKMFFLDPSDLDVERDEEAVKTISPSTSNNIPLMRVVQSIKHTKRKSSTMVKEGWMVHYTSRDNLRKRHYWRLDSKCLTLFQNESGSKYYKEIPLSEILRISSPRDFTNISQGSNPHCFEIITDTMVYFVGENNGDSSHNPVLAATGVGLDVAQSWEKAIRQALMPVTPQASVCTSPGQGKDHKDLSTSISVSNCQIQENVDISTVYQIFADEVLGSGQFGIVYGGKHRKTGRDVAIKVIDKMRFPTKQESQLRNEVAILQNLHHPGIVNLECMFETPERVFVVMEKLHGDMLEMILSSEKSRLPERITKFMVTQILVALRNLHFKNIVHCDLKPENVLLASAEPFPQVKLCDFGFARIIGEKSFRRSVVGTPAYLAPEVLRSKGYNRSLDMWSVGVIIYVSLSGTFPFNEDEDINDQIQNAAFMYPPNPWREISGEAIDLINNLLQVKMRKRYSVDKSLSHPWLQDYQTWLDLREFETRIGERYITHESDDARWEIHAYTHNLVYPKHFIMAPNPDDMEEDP

[6] = molecular target: Serine/threonine-protein kinase 32A (Homo sapiens) (UniProt Q8WU08); assay: Binding affinity to wild-type human full length YANK1 (M1 to L396 residues) expressed in mammalian expression system assessed as residual binding level at 1 uM by Kinomescan method relative to control
[7] = molecular target: Serine/threonine-protein kinase ULK1 (Homo sapiens) (UniProt O75385); assay: Binding affinity to wild-type human partial length ULK1 (M1 to T309 residues) expressed in mammalian expression system assessed as residual binding level at 1 uM by Kinomescan method relative to control
Sequence of Serine/threonine-protein kinase ULK1 (Homo sapiens) (O75385 whole entry, the tested form may be a part): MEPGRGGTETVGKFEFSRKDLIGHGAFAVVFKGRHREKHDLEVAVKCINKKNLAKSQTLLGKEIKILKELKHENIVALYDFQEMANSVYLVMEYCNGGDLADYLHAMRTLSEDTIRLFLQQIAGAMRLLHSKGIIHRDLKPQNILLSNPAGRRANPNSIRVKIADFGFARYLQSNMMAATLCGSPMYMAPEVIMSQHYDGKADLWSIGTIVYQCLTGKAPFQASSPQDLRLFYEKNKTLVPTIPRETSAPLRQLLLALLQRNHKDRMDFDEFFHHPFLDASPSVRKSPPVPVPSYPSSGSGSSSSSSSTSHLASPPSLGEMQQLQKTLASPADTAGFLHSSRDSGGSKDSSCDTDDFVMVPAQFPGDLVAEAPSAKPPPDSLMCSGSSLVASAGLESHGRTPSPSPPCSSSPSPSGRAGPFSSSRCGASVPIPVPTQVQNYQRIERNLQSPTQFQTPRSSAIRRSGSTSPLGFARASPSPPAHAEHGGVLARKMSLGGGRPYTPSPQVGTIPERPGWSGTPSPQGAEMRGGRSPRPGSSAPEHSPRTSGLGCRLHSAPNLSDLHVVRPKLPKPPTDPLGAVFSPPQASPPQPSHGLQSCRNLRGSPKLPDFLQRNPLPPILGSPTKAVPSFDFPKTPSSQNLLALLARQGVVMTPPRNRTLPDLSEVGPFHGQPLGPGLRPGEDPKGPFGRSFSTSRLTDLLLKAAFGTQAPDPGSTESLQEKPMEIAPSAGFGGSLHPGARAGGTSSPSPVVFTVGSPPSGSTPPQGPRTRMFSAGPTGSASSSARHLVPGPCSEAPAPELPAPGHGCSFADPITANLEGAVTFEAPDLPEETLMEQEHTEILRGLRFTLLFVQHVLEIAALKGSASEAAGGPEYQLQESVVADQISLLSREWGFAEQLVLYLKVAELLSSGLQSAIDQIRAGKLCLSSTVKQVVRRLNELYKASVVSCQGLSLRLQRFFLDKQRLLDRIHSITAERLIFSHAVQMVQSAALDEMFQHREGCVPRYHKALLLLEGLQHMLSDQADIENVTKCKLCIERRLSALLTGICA

[8] = molecular target: Cyclin-dependent kinase 19 (Homo sapiens) (UniProt Q9BWU1); assay: Binding affinity to wild-type human partial length CDK11 (M1 to N360 residues) expressed in bacterial expression system assessed as residual binding level at 1 uM by Kinomescan method relative to control
Outline: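 KinomeScan, an active site-directed competition binding panel of 468 kinases. The test compound was at 1 μM. The readout is remaining kinase binding as a percentage of the DMSO control. Scores above 35% were treated as weak binding and not listed.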

[9] = molecular target: Dual specificity protein kinase CLK2 (Homo sapiens) (UniProt P49760); assay: Binding affinity to wild-type human partial length CLK2 (D144 to R498 residues) expressed in bacterial expression system assessed as residual binding level at 1 uM by Kinomescan method relative to control
[10] = molecular target: cAMP-dependent protein kinase catalytic subunit PRKX (Homo sapiens) (UniProt P51817); assay: Binding affinity to wild-type human partial length PRKX (M1 to F358 residues) expressed in bacterial expression system assessed as residual binding level at 1 uM by Kinomescan method relative to control
[11] = molecular target: Serine/threonine-protein kinase Chk1 (Homo sapiens) (UniProt O14757); assay: Binding affinity to wild-type human partial length CHEK1 (M1 to G289 residues) expressed in bacterial expression system assessed as residual binding level at 1 uM by Kinomescan method relative to control
[12] = molecular target: Receptor tyrosine-protein kinase erbB-3 (Homo sapiens) (UniProt P21860); assay: Binding affinity to wild-type human partial length ERBB3 (G684 to A987 residues) expressed in mammalian expression system assessed as residual binding level at 1 uM by Kinomescan method relative to control
[13] = molecular target: RAC-gamma serine/threonine-protein kinase (Homo sapiens) (UniProt Q9Y243); assay: Binding affinity to wild-type human partial length AKT3 expressed in bacterial expression system assessed as residual binding level at 1 uM by Kinomescan method relative to control
Sequence of RAC-gamma serine/threonine-protein kinase (Homo sapiens) (Q9Y243 whole entry, the tested form may be a part): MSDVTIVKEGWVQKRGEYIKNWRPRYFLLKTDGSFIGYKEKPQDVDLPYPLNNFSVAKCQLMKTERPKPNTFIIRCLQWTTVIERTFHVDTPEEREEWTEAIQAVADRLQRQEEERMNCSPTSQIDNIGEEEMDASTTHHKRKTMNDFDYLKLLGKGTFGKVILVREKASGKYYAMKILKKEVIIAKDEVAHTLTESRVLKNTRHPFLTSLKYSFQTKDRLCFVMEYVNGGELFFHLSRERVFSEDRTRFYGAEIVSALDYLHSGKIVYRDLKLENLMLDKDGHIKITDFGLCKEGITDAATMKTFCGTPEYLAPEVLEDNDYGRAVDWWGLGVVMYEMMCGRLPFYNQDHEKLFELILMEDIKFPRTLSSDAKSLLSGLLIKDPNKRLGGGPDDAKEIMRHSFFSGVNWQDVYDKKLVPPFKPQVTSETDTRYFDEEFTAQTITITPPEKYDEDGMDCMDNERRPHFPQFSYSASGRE

[14] = molecular target: Cyclin-dependent kinase 8 (Homo sapiens) (UniProt P49336); assay: Binding affinity to wild-type human partial length CDK8 (M1 to T360 residues) expressed in bacterial expression system assessed as residual binding level at 1 uM by Kinomescan method relative to control
Sequence of Cyclin-dependent kinase 8 (Homo sapiens) (P49336 whole entry, the tested form may be a part): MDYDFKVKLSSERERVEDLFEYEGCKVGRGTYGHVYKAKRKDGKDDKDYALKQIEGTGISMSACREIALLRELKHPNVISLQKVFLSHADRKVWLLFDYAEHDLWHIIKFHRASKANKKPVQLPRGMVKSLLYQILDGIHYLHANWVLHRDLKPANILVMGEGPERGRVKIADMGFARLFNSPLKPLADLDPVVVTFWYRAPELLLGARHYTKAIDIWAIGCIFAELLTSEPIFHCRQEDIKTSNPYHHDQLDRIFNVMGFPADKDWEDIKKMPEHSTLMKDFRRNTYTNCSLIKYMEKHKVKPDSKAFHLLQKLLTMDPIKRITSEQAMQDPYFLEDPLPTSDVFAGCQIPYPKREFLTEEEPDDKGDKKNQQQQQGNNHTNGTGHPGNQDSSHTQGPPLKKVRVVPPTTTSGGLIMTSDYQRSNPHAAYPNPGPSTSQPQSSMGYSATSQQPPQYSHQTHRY

[15] = molecular target: Dual specificity mitogen-activated protein kinase kinase; MEK1/2 (Homo sapiens) (UniProt P36507+Q02750); assay: Inhibition of MEK1/2 in human HCC827 cells assessed as blocking of MEK1/2 pulldown at 1 uM in presence of TL13-68 incubated for 2 hrs by Western blot analysis; type: cell-based
Outline: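 H1975 or HCC827 cells treated with 1 μM compound or DMSO for 2 h, rinsed twice in cold PBS, and lysed in M-PER with protease/phosphatase inhibitors. Lysate rocked overnight at 4 °C with 1 μM TL13-68, then streptavidin pulldown with five cold washes. Bound kinases detected by Western blot. Two independent experiments.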

[16] = molecular target: Casein kinase I isoform alpha (Homo sapiens) (UniProt P48729); assay: Binding affinity to wild-type human partial length CSNK1A1 (M1 to L450 residues) expressed in mammalian expression system assessed as residual binding level at 1 uM by Kinomescan method relative to control; outline: as §2
[17] = molecular target: Serine/threonine-protein kinase ULK3 (Homo sapiens) (UniProt Q6PHR2); assay: Binding affinity to wild-type human partial length ULK3 (M1 to Q290 residues) expressed in mammalian expression system assessed as residual binding level at 1 uM by Kinomescan method relative to control
[18] = molecular target: Serine/threonine-protein kinase PLK4 (Homo sapiens) (UniProt O00444); assay: Binding affinity to wild-type human partial length PLK4 (M1 to S273 residues) expressed in mammalian expression system assessed as residual binding level at 1 uM by Kinomescan method relative to control
[19] = test system: Receptor-type tyrosine-protein kinase FLT3 (Homo sapiens), P36888 [R834Q]; assay: Binding affinity to human partial length FLT3 R834Q mutant (V592 to Y969 residues) expressed in mammalian expression system assessed as residual binding level at 1 uM by Kinomescan method relative to control; outline: as §1
[20] = molecular target: Serine/threonine-protein kinase 38-like (Homo sapiens) (UniProt Q9Y2H1); assay: Binding affinity to wild-type human partial length NDR2 (N34 to E447 residues) expressed in bacterial expression system assessed as residual binding level at 1 uM by Kinomescan method relative to control; outline: as §2
Sequence of Serine/threonine-protein kinase 38-like (Homo sapiens) (Q9Y2H1 2-464 limits assumed): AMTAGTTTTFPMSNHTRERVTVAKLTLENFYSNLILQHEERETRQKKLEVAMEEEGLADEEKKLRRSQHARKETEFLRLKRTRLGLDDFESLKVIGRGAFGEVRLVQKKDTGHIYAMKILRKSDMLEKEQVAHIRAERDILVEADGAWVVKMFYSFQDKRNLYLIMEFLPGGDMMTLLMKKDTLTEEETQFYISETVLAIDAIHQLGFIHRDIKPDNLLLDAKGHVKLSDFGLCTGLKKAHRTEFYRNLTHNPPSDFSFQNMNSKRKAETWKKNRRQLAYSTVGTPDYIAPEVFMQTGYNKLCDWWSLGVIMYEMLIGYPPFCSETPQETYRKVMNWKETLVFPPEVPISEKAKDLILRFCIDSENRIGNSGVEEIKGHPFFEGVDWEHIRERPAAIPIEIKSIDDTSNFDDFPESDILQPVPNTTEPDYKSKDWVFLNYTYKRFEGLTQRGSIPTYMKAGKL

[21] = molecular target: Mitogen-activated protein kinase kinase kinase 14 (Homo sapiens) (UniProt Q99558); assay: Binding affinity to wild-type human partial length NIK (L318 to P947 residues) expressed in mammalian expression system assessed as residual binding level at 1 uM by Kinomescan method relative to control

C=CC(=O)Nc1ccccc1Nc1nc(Nc2ccc(N3CCN(C)CC3)cc2)ncc1C(=O)Nc1c(C)cccc1Cl
Activity [1]: 0.1% | Activity [2]: 100% | Activity [3]: 100% | Activity [4]: 77% | Activity [5]: 99% | Activity [6]: 100% | Activity [7]: 100% | Activity [8]: 96% | Activity [9]: 100% | Activity [10]: 100% | Activity [11]: 100% | Activity [12]: 89% | Activity [13]: 100% | Activity [14]: 100% | inhibition [15]: inactive | Activity [16]: 86% | Activity [17]: 100% | Activity [18]: 92% | Activity [19]: 100% | Activity [20]: 93% | Activity [21]: 100%
